Assays:
[1] = biological target: GABA-A receptor; anion channel (Rattus norvegicus) (UniProt O09028+P15431+P18506+P18508+P19969+P20236+P23574+P23576+P28471+P28473+P30191+P62813+P63079+P63138+Q91ZM7+Q9ES14); assay: Inhibition of Wistar rat benzodiazepine receptor at 2 uM; format: protein-complex assay
[2] = Partition coefficient of the compound, log P; format: physicochemical; settings: octanol/water
In short: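 Experimental 1-octanol/water partition coefficient.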

Mus musculus [3] = assay: Neurotoxicological activity in NMRI BR mice after ip administration by rotarod test; format: functional
In short: (§1)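 Male mice (CF-1 at NIH; NMRI BR at elbion), trained beforehand, dosed i.p. Motor impairment was defined as failure to stay on a rod (6 rpm, 0.9 cm diameter) for 1 min in at least one of three trials. The same animals were tested at several times (≥3 doses, n = 8/group). TD50 at peak time by probit analysis.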

Mus musculus [4] = assay: Anxiolytic activity in NMRI BR mice after ip administration by PTZ test; format: functional
In short: (§2)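 Male mice (NMRI BR at elbion, three per dose; CF-1 at NIH, up to five) given compound or vehicle i.p. at 30, 100, 300 mg/kg, 30 min and 4 h pretreatment. PTZ 85 mg/kg s.c. into neck, then 30 min observation for first generalized clonic seizure with loss of righting reflex.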

Rattus norvegicus [5] = assay: Anxiolytic activity in rat after oral administration by PTZ test; format: functional
In short: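 Rats dosed orally. PTZ 70 mg/kg given s.c., then 30 min observation for first generalized clonic seizure with loss of righting reflex. Protection was measured at several pretreatment times (n = 3-4), and the peak time was used for the dose-response.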

Mus musculus [6] = assay: Anxiolytic activity in CF1 mice after ip administration by PTZ test; format: functional; in short: as §2
Mus musculus [7] = assay: Neurotoxicological activity in CF1 mice after ip administration by rotarod test; format: functional; in short: as §1
Rattus norvegicus [8] = assay: Neurotoxicological activity in rat after oral administration by rotarod test; format: functional
In short: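 Trained male rats dosed orally. Motor impairment was defined as failure to stay on a rod (8 rpm, 6 cm diameter) for 1 min in at least one of three trials. The same animals were tested at several time points (≥3 dose groups, n = 8/group). TD50 at time of peak neurotoxicity by probit analysis.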

[9] = biological target: GABA-A receptor; anion channel; assay: Binding affinity to Wistar rat benzodiazepine receptor; format: protein-complex assay
In short: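 Rat (male Wistar, 180-200 g) whole-brain membranes without cerebellum in 0.05 M Tris/HCl pH 7.7. Bound ligand separated on filters and counted by scintillation. IC50 from 6-10 concentrations, Ki by Cheng-Prusoff, at least four repeats averaged.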

Rattus norvegicus [10] = assay: Anxiolytic activity in rat after oral administration by vogel conflict test; format: functional; settings: read-out: MED
In short: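 Modified Vogel conflict test in rats after oral dosing. Water-deprived 24 h, trained to drink 5.0% glucose for 5 min, deprived a further 24 h. The 210 s test session had 30 s unpunished drinking, then 180 s with mild shock on touching the drinking tube. Punished and unpunished licks counted. Minimal effective dose reported.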

Cynomolgus monkey [11] = assay: Plasma concentration in cynomolgus monkey at 5 mg/kg, po; format: ADME, organism-based, Macaca fascicularis; set-up: dose 5 mg/kg, route oral; settings: in vivo
Cynomolgus monkey [12] = assay: Plasma concentration in cynomolgus monkey at 30 mg/kg, po; format: ADME, organism-based, Macaca fascicularis; set-up: dose 30 mg/kg, route oral; settings: in vivo

Compound | inhibition [1] [%] | logP [2] | TD50 (Mus musculus [3]) [mg/kg] | ED50 (Mus musculus [4]) [mg/kg] | ED50 (Rattus norvegicus [5]) [mg/kg] | ED50 (Mus musculus [6]) [mg/kg] | TD50 (Mus musculus [7]) [mg/kg] | TD50 (Rattus norvegicus [8]) [mg/kg] | Ki [9] [µM] | minimal effective dose (Rattus norvegicus [10]) [mg/kg] | concentration (Cynomolgus monkey [11]) [µM] | concentration (Cynomolgus monkey [12]) [µM]
CN(C)C1=NC(=O)N(c2ccc(Cl)cc2)C1 | < 20 | 1.6 | > 300 | > 300 | – | – | – | – | – | – | – | –
O=C1N=C(N2CCOCC2)CN1c1ccc(F)cc1 | < 20 | – | – | – | 34.1 | 35 | > 500 | > 60 | – | – | – | –
O=C1N=C(N2CCOCC2)CN1Cc1ccccc1 | < 20 | 0.5 | > 300 | > 300 | – | – | – | – | – | – | – | –
O=c1cc(-c2ccccc2)on1-c1ccc(Cl)cc1 | – | 4.1 | < 300 | 253 | – | – | – | – | – | – | – | –
Clc1ccc(-c2cnn(-c3ccccn3)c2)cc1 | – | 4.3 | > 300 | > 300 | – | – | – | – | – | – | – | –
O=C1N=C(N2CCOCC2)CN1Cc1ccccc1Cl | – | 1 | > 300 | > 300 | – | – | – | – | – | – | – | –
O=C1C=C(N2CCOCC2)C(=O)N1c1ccc(Cl)cc1 | – | 2.3 | > 300 | 120 | – | – | – | – | 8.88 | – | – | –
CC(c1ccccc1)N1CC(N2CCOCC2)=NC1=O (configuration not stated) | – | 0.8 | > 100 | > 300 | – | – | – | – | – | – | – | –
Cc1ccc(N2CC(N3CCOCC3)=CC2=O)cc1 | – | 1.4 | 100 | 89.3 | – | – | – | – | 0.344 | – | – | –
O=C1C=C(N2CCCC2)C(=O)N1c1ccc(Cl)cc1 | – | 3 | > 300 | > 300 | – | – | – | – | 3.26 | – | – | –
O=C1N=C(N2CCCC2)CN1c1ccc(Cl)cc1 | – | 2 | > 300 | > 300 | 14.2 | – | – | > 500 | 4.29 | 3 | – | –
Cc1cccc(N2CC(N3CCOCC3)=CC2=O)c1 | – | 1.5 | < 100 | 62.3 | – | – | – | – | 4.45 | – | – | –
O=C1N=C(N2CCOCC2)CN1c1ccc(I)cc1 | – | 1.7 | – | – | 50 | 43 | > 300 | > 50 | – | – | – | –
O=C1C=C(N2CCOCC2)CN1c1ccc(Cl)cc1 | – | 1.9 | 97 | 10.9 | – | – | 60.9 | > 500 | 0.141 | 10 | – | –
CN1C(=O)CN=C(c2ccccc2)c2cc(Cl)ccc21 [DIAZEPAM] | – | – | 2 | 0.4 | 6.3 | – | – | 13 | – | 1 | – | –
Clc1ccc(-n2cnc(-c3ccccc3)c2)cc1 | – | 3.7 | > 300 | > 300 | – | – | – | – | 3.29 | – | – | –
O=C1N=C(N2CCOCC2)CN1c1ccccc1 | – | 0.6 | > 300 | 121 | – | – | – | – | 6.28 | – | – | –
O=C1C=C(N2CCCC2)C(=O)N1c1ccc(F)cc1 | < 20 | 2.3 | > 300 | > 200 | – | – | – | – | – | – | – | –
O=C1C=C(c2ccc(Cl)cc2)C(=O)N1c1ccc(Cl)cc1 | < 20 | 3 | > 300 | > 300 | – | – | – | – | – | – | – | –

Compound | inhibition [1] [%] | logP [2] | TD50 (Mus musculus [3]) [mg/kg] | ED50 (Mus musculus [4]) [mg/kg] | ED50 (Rattus norvegicus [5]) [mg/kg] | ED50 (Mus musculus [6]) [mg/kg] | TD50 (Mus musculus [7]) [mg/kg] | TD50 (Rattus norvegicus [8]) [mg/kg] | Ki [9] [µM] | minimal effective dose (Rattus norvegicus [10]) [mg/kg] | concentration (Cynomolgus monkey [11]) [µM] | concentration (Cynomolgus monkey [12]) [µM]
O=C1C=C(N2CCCC2)CN1c1ccc(Cl)cc1 | – | – | > 300 | > 300 | > 200 | – | – | – | 0.067 | – | – | –
O=C1C=C(N2CCCCCC2)CN1c1ccc(Cl)cc1 | – | 3.4 | > 100 | 234 | – | – | – | – | 0.44 | – | – | –
CN1CCN(C2=NC(=O)N(c3ccc(Cl)cc3)C2)CC1 | < 20 | 2.2 | > 100 | > 300 | – | – | – | – | – | – | – | –
O=C1C2C=Nc3ccccc3C2=NN1c1ccc(Cl)cc1 (configuration not stated) [CGS-9896] | – | – | 302 | 1.36 | 2.7 | – | – | > 500 | 0.0024 | 0.3 | 0.027 | –
O=C1N=C(N2CCOCC2)CN1Cc1c(Cl)cccc1Cl | – | 1.3 | > 300 | > 300 | – | – | – | – | – | – | – | –
O=c1oc(-c2ccccc2)nn1-c1ccc(Cl)cc1 | < 20 | 2.6 | > 300 | > 300 | – | – | – | – | – | – | – | –
O=C1N=C(N2CCCCCCC2)CN1c1ccc(Cl)cc1 | – | 2.7 | > 300 | > 300 | – | – | – | – | – | – | – | –
Clc1ccc(-c2noc(N3CCOCC3)n2)cc1 | – | 3.1 | > 300 | > 300 | – | – | – | – | 26.1 | – | – | –
O=C1N=C(N2CCOCC2)CN1c1ccc(Br)cc1 | – | 1.4 | 345 | 21.8 | 27.7 | – | – | 473 | 3.06 | 100 | – | –
O=c1cc(-c2ccccc2)[nH]n1-c1ccc(Cl)cc1 | < 20 | 2.6 | > 300 | > 300 | – | – | – | – | – | – | – | –
O=C1N=C(N2CCOCC2)CN1c1cccc(Cl)c1 | < 20 | 1.3 | > 300 | > 300 | – | – | – | – | – | – | – | –
O=C1C=C(N2CCOCC2)CN1c1ccc(F)c(Cl)c1 | – | 2.2 | < 100 | 22.3 | – | – | – | – | 2.05 | – | – | –
O=C1N=C(N2CCOCC2)CN1c1ccc(Cl)c(Cl)c1 | < 20 | 1.9 | > 300 | > 300 | – | – | – | – | – | – | – | –
CN(C1=NC(=O)N(c2ccc(Cl)cc2)C1)C1CCCCC1 | – | 2.7 | > 300 | > 300 | – | – | – | – | – | – | – | –
O=C1C=C(N2CCOCC2)CN1c1ccc(F)cc1 | – | – | > 300 | 337 | – | – | – | – | 0.494 | – | – | –
O=C1C=C(N2CCOCC2)C(=O)N1c1ccc(F)cc1 | < 20 | 1.5 | > 100 | 128 | – | – | – | – | – | – | – | –
COC1(OC)C(N2CCOCC2)=NC(=O)N1c1ccc(Cl)cc1 | < 20 | 1.7 | > 30 | > 100 | – | – | – | – | – | – | – | –
O=C1N=C(N2CCCCCC2)CN1c1ccc(Cl)cc1 | – | – | > 300 | > 300 | – | – | – | – | 11.6 | – | – | –
O=C1N=C(N2CCOCC2)CN1c1ccc(Cl)cc1 [IMEPITOIN] | – | 1.5 | 75.6 | – | – | 17.2 | 176 | 998 | 4.35 | 3 | – | 39

Reference: ChEMBL document CHEMBL1138158, “Synthesis, pharmacology, and structure-activity relationships of novel imidazolones and pyrrolones as modulators of GABAA receptors” (J Med Chem, 2006)
